In ChEMBL document CHEMBL1157010, “Synthesis and in vivo evaluation of 3,4-disubstituted gababutins” (Bioorg Med Chem Lett, 2010):
pIC50: −log10 of the molar value. Activity calls are given as the source filed them. No cut-off for these calls is given here.

Columns and labels:
[1] = Displacement of [3H]gabapentin from Voltage-dependent calcium channel subunit alpha-2/delta in pig cerebral cortex by scintillation counting; format: tissue-based, Sus scrofa
Rattus norvegicus [2] = assay: Antiinflammatory activity against carrageenan-induced thermal hyperalgesia in rat assessed as paw withdrawal from heat at 30 mg/kg, po after 2 hrs; format: functional, organism-based; set-up: dose 30 mg/kg
Method in brief: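 Rats received intraplantar carrageenan in the paw, and inflammation and hyperalgesia developed within 2 h. At that point the compound was given orally. Reversal of thermal hyperalgesia was read as time to paw withdrawal. Significance was tested against vehicle (P <0.05, P <0.01).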

[3] = Bioavailability in rat; format: ADME, organism-based; conditions: in vivo
[4] = Lipophilicity, log D at pH 7.4; format: physicochemical; conditions: buffer
[5] = Clearance in rat; format: ADME, organism-based; conditions: in vivo
Rattus norvegicus [6] = assay: Sedative activity in rat at > 100 mg/kg, po; format: organism-based; set-up: dose 100 mg/kg, route oral; conditions: in vivo
Rattus norvegicus [7] = assay: Sedative activity in rat water lick conflict model of anxiety at 100 mg/kg, po; format: organism-based; set-up: dose 100 mg/kg, route oral; conditions: in vivo
[8] = Tmax in rat; format: ADME, organism-based; conditions: in vivo
Rattus norvegicus [9] = assay: Anxiolytic activity in po dosed rat water lick conflict model of anxiety assessed as increase in number of shocks received; format: functional
Method in brief: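 Rat drinking-conflict model with oral dosing across a range of doses. The read-out was the mean number of shock episodes received per rat over 10 min, where a greater number of shocks indicates reduced anxiety. The minimum effective dose was determined, with significance tested against vehicle (P <0.05).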

[10] = Elimination half life in rat; format: ADME, organism-based; conditions: in vivo, read-out: beta t1/2 (converted)

Compound: CC[C@@H]1C[C@](CN)(CC(=O)O)C[C@@H]1CC
- pIC50 [1]: 5.38

Compound: C[C@@H]1CC(CN)(CC(=O)O)C[C@H]1C
- pIC50 [1]: 6.05

Compound: C[C@@H]1C[C@](CN)(CC(=O)O)C[C@@H]1C
- pIC50 [1]: 6.82

Compound: C[C@@H]1C[C@@](CN)(CC(=O)O)C[C@@H]1C
- pIC50 [1]: 6.97

Compound: C[C@@H]1CC[C@@](CN)(CC(=O)O)C1
- pIC50 [1]: 7.15

Compound: C[C@@H]1CC[C@](CN)(CC(=O)O)C1
- pIC50 [1]: 7.52

Compound: CCC[C@H]1CC(CN)(CC(=O)O)C[C@@H]1C (mixture of isomers)
- pIC50 [1]: 7.68

Compound: CC[C@H]1CC(CN)(CC(=O)O)C[C@@H]1CC (racemic)
- pIC50 [1]: 5.96

Compound: C[C@H]1CC(CN)(CC(=O)O)C[C@@H]1C (relative stereo) [ATAGABALIN]
- Activity (Rattus norvegicus [2]): Active
- bioavailability [3]: 87%
- logD [4]: -1
- clearance [5]: 4 mL/min/kg
- Activity (Rattus norvegicus [6]): Toxic
- Activity (Rattus norvegicus [7]): Toxic
- Tmax [8]: 1.2 h
- Activity (Rattus norvegicus [9]): Dose-dependent effect
- minimal effective dose (Rattus norvegicus [9]; read-out: MED): 10 mg/kg
- pIC50 [1]: 7.66
- half-life [10]: 2.4 h
